From ChEMBL document CHEMBL1156807, “Catalysis and inhibition of Mycobacterium tuberculosis methionine aminopeptidase” (J Med Chem, 2010)

Experiment: Inhibition of Mycobacterium tuberculosis MetAP1c expressed in Escherichia coli lacking endogenous MetAP by cell based Met-AMC substrate hydrolysis assay
Method in brief: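 E. coli carrying a chromosomal amber mutation in EcMetAP and complemented by plasmid-borne MtMetAP1c were grown to exponential phase and washed. Cells were stored in CaCl2/Tris/glycerol at −80 °C. The assay held 150 µM Met-AMC, 5 mM CaCl2 (for permeabilization) and 50 mM Tris pH 7.5, with inhibitor at 12 serial dilutions. Fluorescence (ex 360/em 460) was read every 2 min for 6-8 hr at room temperature. IC50 came from hydrolysis rates.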

| SMILES | IC50 [µM] |
| --- | --- |
| O=C(O)c1ccc(-c2cc(Cl)ccc2Cl)o1 | 623 |
| Cc1ccsc1-c1ccc(O)c(O)c1 | 35 |
| Cc1nc(-c2ccc(O)c(O)c2)cs1 | 20 |
| Cc1ccc(CSc2nnc(N)[nH]2)cc1 | 281 |
| Nc1nnc(SCc2ccc(F)cc2)[nH]1 | 121 |

Experiment: Inhibition of Mycobacterium tuberculosis H37Rv MetAP1c in presence of 50 uM Mn(2+) by Met-AMC substrate hydrolysis assay

| SMILES | IC50 [µM] |
| --- | --- |
| O=C(O)c1ccc(-c2ccccc2Cl)o1 | 16 |
| O=C(O)c1ccc(-c2cc(Cl)ccc2Cl)o1 | 14 |
| Cc1ccsc1-c1ccc(O)c(O)c1 | 14 |
| Cc1nc(-c2ccc(O)c(O)c2)cs1 | 37 |
| Cc1ccc(CSc2nnc(N)[nH]2)cc1 | 26 |
| Fc1ccc(CSc2nnc[nH]2)cc1 | 143 |
| Nc1nnc(SCc2ccc(F)cc2)[nH]1 | 18 |
| Nc1nnc(SCc2ccc(Cl)cc2Cl)[nH]1 | 2 |

Experiment: Inhibition of Mycobacterium tuberculosis H37Rv MetAP1c in presence of 50 uM Co(2+) by Met-AMC substrate hydrolysis assay

| SMILES | IC50 [µM] |
| --- | --- |
| O=C(O)c1ccc(-c2ccccc2Cl)o1 | > 500 |
| O=C(O)c1ccc(-c2cc(Cl)ccc2Cl)o1 | > 500 |
| Cc1ccsc1-c1ccc(O)c(O)c1 | 38 |
| Cc1nc(-c2ccc(O)c(O)c2)cs1 | 76 |
| Cc1ccc(CSc2nnc(N)[nH]2)cc1 | 0.69 |
| Fc1ccc(CSc2nnc[nH]2)cc1 | 2 |
| Nc1nnc(SCc2ccc(F)cc2)[nH]1 | 0.74 |

Experiment: Inhibition of Mycobacterium tuberculosis H37Rv MetAP1c in presence of 50 uM Fe(2+) by Met-AMC substrate hydrolysis assay
Method in brief: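 Recombinant MtMetAP1c (mapB gene) was expressed in E. coli BL21(DE3) and purified as the apoenzyme (0.5 µM). It was activated with FeCl2 50 µM plus 100 µM ascorbic acid, CoCl2 10 µM, MnCl2 20 µM or NiCl2 20 µM. Buffer was 50 mM MOPS pH 7.5 with 100 µM Met-AMC at room temperature, read by fluorescence at ex 360/em 460.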

| SMILES | IC50 [µM] |
| --- | --- |
| O=C(O)c1ccc(-c2ccccc2Cl)o1 | > 500 |
| O=C(O)c1ccc(-c2cc(Cl)ccc2Cl)o1 | > 500 |
| Cc1ccsc1-c1ccc(O)c(O)c1 | 1.4 |
| Cc1nc(-c2ccc(O)c(O)c2)cs1 | 3.6 |
| Cc1ccc(CSc2nnc(N)[nH]2)cc1 | > 500 |
| Fc1ccc(CSc2nnc[nH]2)cc1 | > 500 |
| Nc1nnc(SCc2ccc(F)cc2)[nH]1 | > 500 |
| Nc1nnc(SCc2ccc(Cl)cc2Cl)[nH]1 | 40 |

Experiment: Inhibition of Mycobacterium tuberculosis H37Rv MetAP1c in presence of 50 uM Ni(2+) by Met-AMC substrate hydrolysis assay

| SMILES | IC50 [µM] |
| --- | --- |
| O=C(O)c1ccc(-c2ccccc2Cl)o1 | > 500 |
| O=C(O)c1ccc(-c2cc(Cl)ccc2Cl)o1 | > 500 |
| Cc1ccsc1-c1ccc(O)c(O)c1 | 60 |
| Cc1nc(-c2ccc(O)c(O)c2)cs1 | 104 |
| Cc1ccc(CSc2nnc(N)[nH]2)cc1 | 2.5 |
| Nc1nnc(SCc2ccc(F)cc2)[nH]1 | 1.3 |

Experiment: Inhibition of Mycobacterium tuberculosis MetAP1c mediated cell growth of Escherichia coli lacking endogenous MetAP complemented with MtMetAP1c after 72 hrs by resazurin dye reduction method

| SMILES | IC50 [µM] |
| --- | --- |
| O=C(O)c1ccc(-c2cc(Cl)ccc2Cl)o1 | > 1000 |
| Cc1ccsc1-c1ccc(O)c(O)c1 | 89.5 |
| Cc1nc(-c2ccc(O)c(O)c2)cs1 | 208 |
| Cc1ccc(CSc2nnc(N)[nH]2)cc1 | > 1000 |
| Nc1nnc(SCc2ccc(F)cc2)[nH]1 | > 1000 |
